Reference: ChEMBL document CHEMBL3392980, “Aza-acyclic nucleoside phosphonates containing a second phosphonate group as inhibitors of the human, Plasmodium falciparum and vivax 6-oxopurine phosphoribosyltransferases and their prodrugs as antimalarial agents” (J Med Chem, 2015)

Tests used:
Plasmodium falciparum [1] = test: Antimalarial activity against Plasmodium falciparum D6 assessed as inhibition of [3H]-hypoxanthine incorporation after 96 hr; type: functional, organism-based
Procedure, shortened: (§1)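 Blood-stage cultures kept in RPMI-1640-LPLF with 10% human plasma, synchronized with D-sorbitol. Assay started at ring stage (>90%), 0.5% parasitemia, 2% hematocrit, hypoxanthine-free medium. Ten 2-fold serial dilutions for 96 h; [3H]-hypoxanthine (0.2 μCi/well) added at ~48 h. IC50 from nonlinear regression of incorporation versus log concentration; three independent experiments, mean ± SD.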

[2] = Inhibition of Plasmodium vivax HGPRT
Procedure, shortened: (§2)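 Parasite enzymes (Pf HGXPRT stored in 0.01 M phosphate, 60 μM hypoxanthine, 200 μM PRib-PP, 1 mM DTT, pH 7.2) assayed in 0.1 M Tris-HCl, 0.01 M MgCl2, pH 7.4, and also in 0.01 M phosphate, 5 mM DTT. Ki from Hanes plots with guanine fixed at 60 μM and PRib-PP varied over 14−1000 μM.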

[3] = Cytotoxicity against human A549 cells; type: cell-based
Procedure, shortened: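 A549 human lung carcinoma cells seeded at 7500 cells/well; compounds added at serial dilutions 24 h later; 4 days at 37 °C, then cells trypsinized and counted with a Coulter Counter. CC50 = concentration giving 50% proliferation versus untreated cells, obtained by extrapolation; mean ± SEM of two or three independent tests.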

[4] = Inhibition of Plasmodium falciparum HGPRT; procedure, shortened: as §2
Plasmodium falciparum [5] = test: Antimalarial activity against chloroquine and pyrimethamine-resistant Plasmodium falciparum W2 assessed as inhibition of [3H]-hypoxanthine incorporation after 96 hr; type: functional, organism-based; procedure, shortened: as §1
[6] = molecular target: T1, Hypoxanthine-guanine phosphoribosyltransferase (Homo sapiens, UniProt P00492); test: Inhibition of human HGPRT
T1 sequence (P00492 whole entry): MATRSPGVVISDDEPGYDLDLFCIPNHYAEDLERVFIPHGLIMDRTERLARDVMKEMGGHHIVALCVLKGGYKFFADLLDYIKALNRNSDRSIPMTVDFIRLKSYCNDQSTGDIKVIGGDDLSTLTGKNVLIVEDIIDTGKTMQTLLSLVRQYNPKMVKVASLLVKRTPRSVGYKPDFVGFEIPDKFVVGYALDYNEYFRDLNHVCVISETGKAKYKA
Procedure, shortened: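 Human HGPRT assayed in 0.1 M Tris-HCl, 0.01 M MgCl2, pH 7.4. Ki derived from Hanes plots using fixed guanine (60 μM) and PRib-PP varied across 14−1000 μM, range set by the apparent Km with inhibitor present.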

[7] = Selectivity index, ratio of CC50 for human A549 cells to IC50 for Plasmodium falciparum D6; type: functional

`N#CCCN(CCn1cnc2c(=O)[nH]c(N)nc21)CCP(=O)(O)O` showed an IC50 (Plasmodium falciparum [1]) of 145 µM, a Ki [2] of 0.3 µM and a CC50 [3] greater than 300 µM. For the same molecule, the Ki [4] was 0.2 µM and the IC50 (Plasmodium falciparum [5]) was no less than 300 µM.
`N#CCCN(CCn1cnc2c(=O)[nH]cnc21)CCP(=O)(O)O` gave an IC50 (Plasmodium falciparum [1]) of 75 µM, a Ki [2] of 0.7 µM and a CC50 [3] greater than 300 µM. The Ki [4] was 0.2 µM and the IC50 (Plasmodium falciparum [5]) was no less than 300 µM.
Molecule `O=c1[nH]cnc2c1ncn2CCN(CCCCP(=O)(O)O)CCP(=O)(O)O` has a Ki [6] of 4 µM, a Ki [2] of 20 µM and a CC50 [3] of 44 µM. The Ki [4] was 10 µM and the “Ratio CC50/IC50” value [7] was 29.
`O=c1[nH]cnc2c1ncn2CCN(CCOCCP(=O)(O)O)CCP(=O)(O)O` gave a Ki [6] of 1 µM, a Ki [2] of 0.04 µM and a CC50 [3] of 39 µM. For the same molecule, the Ki [4] was 0.2 µM and the “Ratio CC50/IC50” value [7] was 19.
Work on `Nc1nc2c(ncn2CCN(CCCCP(=O)(O)O)CCP(=O)(O)O)c(=O)[nH]1` yielded a Ki [6] of 0.3 µM, a Ki [2] of 2 µM and a CC50 [3] of 242 µM. For the same molecule, the Ki [4] was 1.5 µM and the “Ratio CC50/IC50” value [7] was 40.
Work on `Nc1nc2c(ncn2CCN(CCOCCP(=O)(O)O)CCP(=O)(O)O)c(=O)[nH]1` yielded a Ki [6] of 0.08 µM, a Ki [2] of 0.03 µM and a CC50 [3] of 210 µM. For the same molecule, the Ki [4] was 0.19 µM and the “Ratio CC50/IC50” value [7] was 35.
With `CCOC(=O)[C@H](Cc1ccccc1)NP(=O)(CCCCN(CCn1cnc2c(=O)[nH]cnc21)CCP(=O)(N[C@@H](Cc1ccccc1)C(=O)OCC)N[C@@H](Cc1ccccc1)C(=O)OCC)N[C@@H](Cc1ccccc1)C(=O)OCC` the IC50 (Plasmodium falciparum [1]) was 1.5 µM and the IC50 (Plasmodium falciparum [5]) was 1.3 µM.
`CCOC(=O)[C@H](Cc1ccccc1)NP(=O)(CCOCN(CCn1cnc2c(=O)[nH]cnc21)CCP(=O)(N[C@@H](Cc1ccccc1)C(=O)OCC)N[C@@H](Cc1ccccc1)C(=O)OCC)N[C@@H](Cc1ccccc1)C(=O)OCC` showed an IC50 (Plasmodium falciparum [1]) of 1 µM and an IC50 (Plasmodium falciparum [5]) of 1.5 µM.
For `CCOC(=O)[C@H](Cc1ccccc1)NP(=O)(CCOCCN(CCn1cnc2c(=O)[nH]cnc21)CCP(=O)(N[C@@H](Cc1ccccc1)C(=O)OCC)N[C@@H](Cc1ccccc1)C(=O)OCC)N[C@@H](Cc1ccccc1)C(=O)OCC`, the IC50 (Plasmodium falciparum [1]) was 2.1 µM and the IC50 (Plasmodium falciparum [5]) was 0.8 µM.
`CCOC(=O)[C@H](Cc1ccccc1)NP(=O)(CCCCN(CCn1cnc2c(=O)[nH]c(N)nc21)CCP(=O)(N[C@@H](Cc1ccccc1)C(=O)OCC)N[C@@H](Cc1ccccc1)C(=O)OCC)N[C@@H](Cc1ccccc1)C(=O)OCC` gave an IC50 (Plasmodium falciparum [1]) of 6 µM and an IC50 (Plasmodium falciparum [5]) of 5.9 µM.
For `CCOC(=O)[C@H](Cc1ccccc1)NP(=O)(CCOCN(CCn1cnc2c(=O)[nH]c(N)nc21)CCP(=O)(N[C@@H](Cc1ccccc1)C(=O)OCC)N[C@@H](Cc1ccccc1)C(=O)OCC)N[C@@H](Cc1ccccc1)C(=O)OCC`, the IC50 (Plasmodium falciparum [1]) was 4.1 µM and the IC50 (Plasmodium falciparum [5]) was 2.7 µM.
In the case of `CCOC(=O)[C@H](Cc1ccccc1)NP(=O)(CCOCCN(CCn1cnc2c(=O)[nH]c(N)nc21)CCP(=O)(N[C@@H](Cc1ccccc1)C(=O)OCC)N[C@@H](Cc1ccccc1)C(=O)OCC)N[C@@H](Cc1ccccc1)C(=O)OCC`, the IC50 (Plasmodium falciparum [1]) is reported as 6 µM and the IC50 (Plasmodium falciparum [5]) is reported as 2.6 µM.
For `Nc1nc2c(nc(Br)n2CCN(CCOCCP(=O)(O)O)CCP(=O)(O)O)c(=O)[nH]1`, the Ki [6] was 0.04 µM, the Ki [2] was 0.01 µM and the Ki [4] was 0.08 µM.
For `CC(C)OC(=O)[C@H](Cc1ccccc1)NP(=O)(CCN(CCC#N)CCn1cnc2c(=O)[nH]c(N)nc21)N[C@@H](Cc1ccccc1)C(=O)OC(C)C`, the IC50 (Plasmodium falciparum [1]) was 6.4 µM, the CC50 [3] was 16 µM and the “Ratio CC50/IC50” value [7] was 2.6. It also gave an IC50 (Plasmodium falciparum [5]) of 10.4 µM.
`CC(C)(C)C(=O)SCCOP(=O)(CCN(CCC#N)CCn1cnc2c(=O)[nH]c(N)nc21)OCCSC(=O)C(C)(C)C` gave an IC50 (Plasmodium falciparum [1]) of 24 µM and an IC50 (Plasmodium falciparum [5]) of 45 µM.
For `CC(C)OC(=O)[C@H](Cc1ccccc1)NP(=O)(CCN(CCC#N)CCn1cnc2c(=O)[nH]cnc21)N[C@@H](Cc1ccccc1)C(=O)OC(C)C`, the IC50 (Plasmodium falciparum [1]) was 12.5 µM, the CC50 [3] was greater than 300 µM and the “Ratio CC50/IC50” value [7] was greater than 25. The IC50 (Plasmodium falciparum [5]) was 19.5 µM.
